Converted amounts (≈) assume the structure as drawn.
Columns and labels:
Cryptococcus neoformans = test: […] activity against Cryptococcus neoformans ATCC 90113 after 48 hrs by microplate assay; format: functional, organism-based
Summary of the method: (§1)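 IC50 values were read from a modified 96-well microplate growth-inhibition assay against ATCC strains: C. neoformans 90113, S. aureus 6535 and methicillin-resistant S. aureus 33591. Positive controls were amphotericin B and tetracycline, and DMSO served as the negative control.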

Staphylococcus aureus [1] = test: Antibacterial activity against methicillin-resistant Staphylococcus aureus ATCC 33591 after 48 hrs by microplate assay; format: functional, organism-based; summary of the method: as §1
Staphylococcus aureus [2] = test: Antibacterial activity against Staphylococcus aureus ATCC 6535 after 48 hrs by microplate assay; format: functional, organism-based; summary of the method: as §1
[3] = Selectivity index, ratio of IC50 for african green monkey (Cercopithecus aethiops) Vero cells to IC50 for chloroquine-sensitive Plasmodium falciparum D6; format: toxicity, cell-based; settings: read-out: Ratio IC50
[4] = Selectivity index, ratio of IC50 for african green monkey (Cercopithecus aethiops) Vero cells to IC50 for chloroquine-resistant Plasmodium falciparum W2; format: toxicity, cell-based; settings: read-out: Ratio IC50
Plasmodium falciparum [5] = test: Antimalarial activity against chloroquine-resistant Plasmodium falciparum W2 by LDH reporter assay; format: functional, organism-based
Plasmodium falciparum [6] = test: Antimalarial activity against chloroquine-sensitive Plasmodium falciparum D6 by LDH reporter assay; format: functional, organism-based
[7] = target: Cannabinoid receptor 1 (Homo sapiens) (UniProt P21554); test: Displacement of [3H]CP-55940 from human recombinant CB1 receptor expressed in HEK293 cells at 1 uM; format: cell-based
Sequence of Cannabinoid receptor 1 (Homo sapiens) (P21554 whole entry): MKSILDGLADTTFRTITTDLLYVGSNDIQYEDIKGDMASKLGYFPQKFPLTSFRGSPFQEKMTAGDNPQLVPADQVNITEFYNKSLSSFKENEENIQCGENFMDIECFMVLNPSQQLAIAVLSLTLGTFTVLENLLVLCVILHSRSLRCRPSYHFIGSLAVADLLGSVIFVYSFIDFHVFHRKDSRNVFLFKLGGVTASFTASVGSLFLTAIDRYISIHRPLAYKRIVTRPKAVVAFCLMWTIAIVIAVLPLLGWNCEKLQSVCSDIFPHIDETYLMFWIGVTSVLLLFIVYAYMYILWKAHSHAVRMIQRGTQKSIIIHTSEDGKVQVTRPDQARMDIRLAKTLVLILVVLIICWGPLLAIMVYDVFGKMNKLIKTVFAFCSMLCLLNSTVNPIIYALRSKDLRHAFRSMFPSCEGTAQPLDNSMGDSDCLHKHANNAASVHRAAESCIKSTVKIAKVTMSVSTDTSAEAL
Summary of the method: (§2)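 Radioligand binding assay for the CB1 site, using human recombinant HEK-293 cells as the receptor source. Compounds were screened in a primary assay at 1 and 0.1 µM and expressed as % affinity. A response above 50% of maximum stimulation or inhibition counted as significant. WIN-55,212-2 was the reference, with DMSO as placebo.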

[8] = target: Cannabinoid receptor 1 (Homo sapiens) (UniProt P21554); test: Displacement of [3H]CP-55940 from human recombinant CB1 receptor expressed in HEK293 cells at 0.1 uM; format: cell-based; summary of the method: as §2
[9] = Cryptococcus neoformans, ATCC 90113, 48 h, read-out: IC50
[10] = Staphylococcus aureus, ATCC 33591, 48 h, read-out: IC50
[11] = Staphylococcus aureus, ATCC 6535, 48 h, read-out: IC50

SMILES | IC50 (Cryptococcus neoformans; [9]) [mg/L] | IC50 (Staphylococcus aureus [1]) | IC50 (Staphylococcus aureus [2]) | selectivity ratio [3] | selectivity ratio [4] | IC50 (Plasmodium falciparum [5]) [mg/L] | IC50 (Plasmodium falciparum [6]) [mg/L] | Activity [7] [%] | Activity [8] [%] | IC50 (Staphylococcus aureus [1]; [10]) [mg/L] | IC50 (Staphylococcus aureus [2]; [11]) [mg/L] | IC50 (Cryptococcus neoformans)
C[C@@H]1[C@H](O)[C@@H](C)/C=C/C=C/C=C/C=C/C=C/C=C/C=C/[C@H](O[C@@H]2O[C@H](C)[C@@H](O)[C@H](N)[C@@H]2O)C[C@@H]2O[C@](O)(C[C@@H](O)C[C@@H](O)[C@H](O)CC[C@@H](O)C[C@@H](O)CC(=O)O[C@H]1C)C[C@H](O)[C@H]2C(=O)O [AMPHOTERICIN B] | 0.375 (≈ 0.406 µM) | Not Active | Not Active | – | – | – | – | – | – | – | – | –
C[C@@H]1CC[C@H]2[C@@H](C)C(=O)O[C@@H]3O[C@@]4(C)CC[C@@H]1[C@]32OO4 [ARTEMISININ] | – | – | – | > 952 | > 1080 | – | – | – | – | – | – | –
C[C@H]1CC[C@H]2[C@H](C1)c1c(O)cc(/C=C/c3ccccc3)cc1OC2(C)C [MACHAERIOL A] | 50 (≈ 143 µM) | – | – | > 3.2 | > 7.9 | 0.6 (≈ 1.72 µM) | 1.5 (≈ 4.3 µM) | 7 | 10 | 10 (≈ 28.7 µM) | 15 (≈ 43 µM) | –
C[C@H]1CC[C@H]2[C@H](C1)c1c(O)cc(-c3cc4ccccc4o3)cc1OC2(C)C [MACHAERIOL B] | – | – | – | > 6.6 | > 40 | 0.12 (≈ 0.331 µM) | 0.72 (≈ 1.99 µM) | -3 | 3 | 4.5 (≈ 12.4 µM) | 5 (≈ 13.8 µM) | Not Active
CN(C)[C@@H]1C(O)=C(C(N)=O)C(=O)[C@@]2(O)C(O)=C3C(=O)c4c(O)cccc4[C@@](C)(O)[C@H]3C[C@@H]12 [TETRACYCLINE] | – | – | – | – | – | – | – | – | – | 0.15 (≈ 0.338 µM) | 0.15 (≈ 0.338 µM) | –

From ChEMBL document CHEMBL1156362, “Antimalarial (+)-trans-hexahydrodibenzopyran derivatives from Machaerium multiflorum” (J Nat Prod, 2001)
